Results from ChEMBL document CHEMBL1153559, “Role of a sodium-dependent symporter homologue in the thermosensitivity of beta-lactam antibiotic resistance and cell wall composition in Staphylococcus aureus” (2008).
Values after ≈ are worked out from the molar mass of the structure shown. Bridge positions count the residues as written; N and C are the ends. Square brackets hold non-standard residues; d marks the D form. Peptide text beside a SMILES is read from it. * marks the point of attachment. Ileψ(thiazoline)Cys = CC[C@H](C)[C@H](N)C1=N[C@H](C(=O)*)CS1; dOrn = NCCC[C@@H](N)C(=O)O

Tests used:
Format in all cases: functional
[1] = test system: Staphylococcus aureus; experiment: Antimicrobial activity against SCCmec type 1 methicillin-resistant Staphylococcus aureus COL RUSA11 expressing symporter gene smr1 at 42 degC incubated for 24 hrs by E-test; settings: COL RUSA11, 24 h
[2] = test system: Staphylococcus aureus; experiment: Antimicrobial activity against SCCmec type 1 methicillin-resistant Staphylococcus aureus COL D19455-T2 expressing symporter gene smr1 at 37 degC incubated for 24 hrs by E-test; settings: COL D19455-T2, 24 h
[3] = test system: Staphylococcus aureus; experiment: Antimicrobial activity against SCCmec type 1 methicillin-resistant Staphylococcus aureus COL 404 expressing symporter gene smr1 at 37 degC incubated for 24 hrs by E-test; settings: COL 404, 24 h
[4] = test system: Staphylococcus aureus; experiment: Antimicrobial activity against SCCmec type 1 methicillin-resistant Staphylococcus aureus COL D19455 expressing symporter gene smr1 at 42 degC incubated for 24 hrs by E-test; settings: COL D19455, 24 h
[5] = test system: Staphylococcus aureus; experiment: Antimicrobial activity against SCCmec type 1 methicillin-resistant Staphylococcus aureus COL C245Td expressing symporter gene smr1 at 42 degC incubated for 24 hrs by E-test
[6] = test system: Staphylococcus aureus; experiment: Antimicrobial activity against SCCmec type 1 methicillin-resistant Staphylococcus aureus COL 319-T1 expressing symporter gene smr1 at 42 degC incubated for 24 hrs by E-test; settings: COL 319-T1, 24 h
[7] = test system: Staphylococcus aureus; experiment: Antimicrobial activity against SCCmec type 1 methicillin-resistant Staphylococcus aureus COL E3005 expressing symporter gene smr1 at 37 degC incubated for 24 hrs by E-test; settings: COL E3005, 24 h
[8] = test system: Staphylococcus aureus; experiment: Antimicrobial activity against SCCmec type 3 methicillin-resistant Staphylococcus aureus COL 301 expressing symporter gene smr1 at 37 degC incubated for 24 hrs by E-test; settings: COL 301, 24 h
[9] = test system: Staphylococcus aureus; experiment: Antimicrobial activity against SCCmec type 3 methicillin-resistant Staphylococcus aureus COL 301-T6 expressing symporter gene smr1 at 37 degC incubated for 24 hrs by E-test; settings: COL 301-T6, 24 h
[10] = test system: Staphylococcus aureus; experiment: Antimicrobial activity against SCCmec type 1 methicillin-resistant Staphylococcus aureus COL E3005-T4 expressing symporter gene smr1 at 42 degC incubated for 24 hrs by E-test; settings: COL E3005-T4, 24 h
[11] = test system: Staphylococcus aureus; experiment: Antimicrobial activity against SCCmec type 1 methicillin-resistant Staphylococcus aureus COL 404 expressing symporter gene smr1 at 42 degC incubated for 24 hrs by E-test; settings: COL 404, 24 h
[12] = test system: Staphylococcus aureus; experiment: Antimicrobial activity against SCCmec type 4 methicillin-resistant Staphylococcus aureus COL MW2 expressing symporter gene smr1 at 37 degC incubated for 24 hrs by E-test; settings: COL MW2, 24 h
[13] = test system: Staphylococcus aureus; experiment: Antimicrobial activity against SCCmec type 1 methicillin-resistant Staphylococcus aureus COL 319 expressing symporter gene smr1 at 37 degC incubated for 24 hrs by E-test; settings: COL 319, 24 h
[14] = test system: Staphylococcus aureus; experiment: Antimicrobial activity against SCCmec type 4 methicillin-resistant Staphylococcus aureus COL MW2-T expressing symporter gene smr1 at 42 degC incubated for 24 hrs by E-test
[15] = test system: Staphylococcus aureus; experiment: Antimicrobial activity against SCCmec type 1 methicillin-resistant Staphylococcus aureus COL D19455 expressing symporter gene smr1 at 37 degC incubated for 24 hrs by E-test; settings: COL D19455, 24 h
[16] = test system: Staphylococcus aureus; experiment: Antimicrobial activity against SCCmec type 1 methicillin-resistant Staphylococcus aureus COL 404-T3 expressing symporter gene smr1 at 42 degC incubated for 24 hrs by E-test; settings: COL 404-T3, 24 h
[17] = test system: Staphylococcus aureus; experiment: Antimicrobial activity against SCCmec type 1 methicillin-resistant Staphylococcus aureus COL E3005 expressing symporter gene smr1 at 42 degC incubated for 24 hrs by E-test; settings: COL E3005, 24 h
[18] = test system: Staphylococcus aureus; experiment: Antimicrobial activity against SCCmec type 1 methicillin-resistant Staphylococcus aureus COL RUSA11-T3 expressing symporter gene smr1 at 42 degC incubated for 24 hrs by E-test; settings: COL RUSA11-T3, 24 h
[19] = test system: Staphylococcus aureus; experiment: Antimicrobial activity against SCCmec type 3 methicillin-resistant Staphylococcus aureus COL 301-T6 expressing symporter gene smr1 at 42 degC incubated for 24 hrs by E-test; settings: COL 301-T6, 24 h
[20] = test system: Staphylococcus aureus; experiment: Antimicrobial activity against SCCmec type 1 methicillin-resistant Staphylococcus aureus COL E2125 expressing symporter gene smr1 at 42 degC incubated for 24 hrs by E-test; settings: COL E2125, 24 h
[21] = test system: Staphylococcus aureus; experiment: Antimicrobial activity against SCCmec type 4 methicillin-resistant Staphylococcus aureus COL MW2-T expressing symporter gene smr1 at 37 degC incubated for 24 hrs by E-test
[22] = test system: Staphylococcus aureus; experiment: Antimicrobial activity against SCCmec type 1 methicillin-resistant Staphylococcus aureus COL E3005-T4 expressing symporter gene smr1 at 37 degC incubated for 24 hrs by E-test; settings: COL E3005-T4, 24 h
[23] = test system: Staphylococcus aureus; experiment: Antimicrobial activity against SCCmec type 1 methicillin-resistant Staphylococcus aureus COL E2125-T2 expressing symporter gene smr1 at 37 degC incubated for 24 hrs by E-test; settings: COL E2125-T2, 24 h
[24] = test system: Staphylococcus aureus; experiment: Antimicrobial activity against SCCmec type 1 methicillin-resistant Staphylococcus aureus COL D19455-T2 expressing symporter gene smr1 at 42 degC incubated for 24 hrs by E-test; settings: COL D19455-T2, 24 h
[25] = test system: Staphylococcus aureus; experiment: Antimicrobial activity against SCCmec type 4 methicillin-resistant Staphylococcus aureus COL MW2 expressing symporter gene smr1 at 42 degC incubated for 24 hrs by E-test; settings: COL MW2, 24 h
[26] = test system: Staphylococcus aureus; experiment: Antimicrobial activity against SCCmec type 1 methicillin-resistant Staphylococcus aureus COL RUSA11 expressing symporter gene smr1 at 37 degC incubated for 24 hrs by E-test; settings: COL RUSA11, 24 h
[27] = test system: Staphylococcus aureus; experiment: Antimicrobial activity against SCCmec type 1 methicillin-resistant Staphylococcus aureus COL 319-T1 expressing symporter gene smr1 at 37 degC incubated for 24 hrs by E-test; settings: COL 319-T1, 24 h
[28] = test system: Staphylococcus aureus; experiment: Antimicrobial activity against SCCmec type 1 methicillin-resistant Staphylococcus aureus COL RUSA11-T3 expressing symporter gene smr1 at 37 degC incubated for 24 hrs by E-test; settings: COL RUSA11-T3, 24 h
[29] = test system: Staphylococcus aureus; experiment: Antimicrobial activity against SCCmec type 1 methicillin-resistant Staphylococcus aureus COL 404-T3 expressing symporter gene smr1 at 37 degC incubated for 24 hrs by E-test; settings: COL 404-T3, 24 h
[30] = test system: Staphylococcus aureus; experiment: Antimicrobial activity against SCCmec type 1 methicillin-resistant Staphylococcus aureus COL 319 expressing symporter gene smr1 at 42 degC incubated for 24 hrs by E-test; settings: COL 319, 24 h
[31] = test system: Staphylococcus aureus; experiment: Antimicrobial activity against SCCmec type 1 methicillin-resistant Staphylococcus aureus COL E2125-T2 expressing symporter gene smr1 at 42 degC incubated for 24 hrs by E-test; settings: COL E2125-T2, 24 h
[32] = test system: Staphylococcus aureus; experiment: Antimicrobial activity against SCCmec type 3 methicillin-resistant Staphylococcus aureus COL 301 expressing symporter gene smr1 at 42 degC incubated for 24 hrs by E-test; settings: COL 301, 24 h
[33] = test system: Staphylococcus aureus; experiment: Antimicrobial activity against SCCmec type 1 methicillin-resistant Staphylococcus aureus COL E2125 expressing symporter gene smr1 at 37 degC incubated for 24 hrs by E-test; settings: COL E2125, 24 h
[34] = test system: Staphylococcus aureus; experiment: Antimicrobial activity against SCCmec type 1 methicillin-resistant Staphylococcus aureus COL C245Td expressing symporter gene smr1 at 37 degC incubated for 24 hrs by E-test
[35] = test system: Staphylococcus aureus; experiment: Antimicrobial activity against methicillin-resistant Staphylococcus aureus COL at 42 degC by population analysis method
In short: (§1)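 Population analysis: S. aureus cultures were grown overnight in TSB, then plated at different cell concentrations on agar containing twofold serial methicillin concentrations. Colonies were counted after 48 h of incubation at 37 or 42°C, giving a methicillin resistance profile.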

[36] = test system: Staphylococcus aureus; experiment: Antimicrobial activity against methicillin-resistant Staphylococcus aureus COL at 37 degC by population analysis method; in short: as §1
[37] = test system: Staphylococcus aureus; experiment: Antimicrobial activity against methicillin-resistant Staphylococcus aureus COL transposon mutant C245 harboring Tn551 gene at 42 degC by population analysis method; in short: as §1

In the case of Cc1onc(-c2ccccc2)c1C(=O)N[C@@H]1C(=O)N2[C@@H]1SC(C)(C)[C@@H]2C(=O)O [OXACILLIN], the MIC [1] is reported as 0.19 µg/mL (≈ 0.473 µM), the MIC [2] is reported as 64 µg/mL (≈ 159 µM) and the MIC [3] is reported as over 256 µg/mL. The MIC [4] was 0.25 µg/mL (≈ 0.623 µM), the MIC [5] was over 256 µg/mL and the MIC [6] was over 256 µg/mL. For the same compound, the MIC [7] was 1.5 µg/mL (≈ 3.74 µM), the MIC [8] was over 256 µg/mL and the MIC [9] was over 256 µg/mL. For the same compound, the MIC [10] was 0.38 µg/mL (≈ 0.947 µM), the MIC [11] was 1 µg/mL (≈ 2.49 µM) and the MIC [12] was 0.75 µg/mL (≈ 1.87 µM). It also gave an MIC [13] of over 256 µg/mL, an MIC [14] of 0.75 µg/mL (≈ 1.87 µM) and an MIC [15] of 1 µg/mL (≈ 2.49 µM). It also gave an MIC [16] of over 256 µg/mL, an MIC [17] of 0.5 µg/mL (≈ 1.25 µM) and an MIC [18] of 0.25 µg/mL (≈ 0.623 µM). For the same compound, the MIC [19] was 16 µg/mL (≈ 39.9 µM), the MIC [20] was 0.25 µg/mL (≈ 0.623 µM) and the MIC [21] was 8 µg/mL (≈ 19.9 µM). The MIC [22] was 12 µg/mL (≈ 29.9 µM), the MIC [23] was 128 µg/mL (≈ 319 µM) and the MIC [24] was 0.25 µg/mL (≈ 0.623 µM). It also gave an MIC [25] of 0.75 µg/mL (≈ 1.87 µM), an MIC [26] of 0.5 µg/mL (≈ 1.25 µM) and an MIC [27] of over 256 µg/mL. The MIC [28] was 4 µg/mL (≈ 9.96 µM), the MIC [29] was over 256 µg/mL and the MIC [30] was 0.75 µg/mL (≈ 1.87 µM). The MIC [31] was 0.5 µg/mL (≈ 1.25 µM), the MIC [32] was 1 µg/mL (≈ 2.49 µM) and the MIC [33] was 1 µg/mL (≈ 2.49 µM). The MIC [34] was over 256 µg/mL.
CC[C@H](C)[C@H](N)C1=N[C@H](C(=O)N[C@@H](CC(C)C)C(=O)N[C@H](CCC(=O)O)C(=O)N[C@H](C(=O)N[C@H]2CCCCNC(=O)[C@H](CC(N)=O)NC(=O)[C@@H](CC(=O)O)NC(=O)[C@H](Cc3cnc[nH]3)NC(=O)[C@@H](Cc3ccccc3)NC(=O)[C@H]([C@@H](C)CC)NC(=O)[C@@H](CCCN)NC2=O)[C@@H](C)CC)CS1 [BACITRACIN] ({Ileψ(thiazoline)Cys}-L[dE]IK[dOrn]I[dF]H[dD]N; lactam 4-C) gave an MIC [35] of 50 µg/mL (≈ 35.1 µM) and an MIC [36] of 50 µg/mL (≈ 35.1 µM).
Work on COc1cccc(OC)c1C(=O)N[C@@H]1C(=O)N2[C@@H]1SC(C)(C)[C@@H]2C(=O)O [METHICILLIN] yielded an MIC [37] of 400 µg/mL (≈ 1050 µM).
For N[C@@H]1CONC1=O [CYCLOSERINE], the MIC [35] was 50 µg/mL (≈ 490 µM) and the MIC [36] was 50 µg/mL (≈ 490 µM).
Work on CN(C)[C@@H]1C(O)=C(C(N)=O)C(=O)[C@@]2(O)C(O)=C3C(=O)c4c(O)cccc4[C@@](C)(O)[C@H]3C[C@@H]12 [TETRACYCLINE] yielded an MIC [35] of 100 µg/mL (≈ 225 µM) and an MIC [36] of 100 µg/mL (≈ 225 µM).
With C[C@@H]1O[C@@H]1P(=O)(O)O [FOSFOMYCIN] the MIC [35] was 25 µg/mL (≈ 181 µM) and the MIC [36] was 50 µg/mL (≈ 362 µM).
CN[C@H](CC(C)C)C(=O)N[C@H]1C(=O)N[C@@H](CC(N)=O)C(=O)N[C@H]2C(=O)N[C@H]3C(=O)N[C@H](C(=O)N[C@H](C(=O)O)c4cc(O)cc(O)c4-c4cc3ccc4O)[C@H](O)c3ccc(c(Cl)c3)Oc3cc2cc(c3O[C@@H]2O[C@H](CO)[C@@H](O)[C@H](O)[C@H]2O[C@H]2C[C@](C)(N)[C@H](O)[C@H](C)O2)Oc2ccc(cc2Cl)[C@H]1O [VANCOMYCIN] showed an MIC [35] of 3 µg/mL (≈ 2.07 µM) and an MIC [36] of 1.5 µg/mL (≈ 1.04 µM).
